Experimental findings from ChEMBL document CHEMBL1649423, “Inhibition of lymphoid tyrosine phosphatase by benzofuran salicylic acids” (J Med Chem, 2011) are described below.

Experiment [1] addresses Receptor-type tyrosine-protein phosphatase F (Homo sapiens, UniProt P10586). In words: Inhibition of LAR. In a few lines:
(§1)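 Fluorometric DiFMUP hydrolysis at 30 C in 50 mM Bis-Tris pH 6.0 (ionic strength 50 mM with NaCl), 1 mM DTT, 5% DMSO, 1% PEG8000. DiFMUP fixed at each PTP's Km. Initial rates read at ex 360/em 460 nm across several compound concentrations. No-enzyme control used to correct for nonenzymatic hydrolysis. HePTP was recombinant in-house; PTP1B, Shp1, CD45 and LAR were commercial recombinant enzymes.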

Experiment [2] concerns the target T1, Tyrosine-protein phosphatase non-receptor type 1 (Homo sapiens, UniProt P18031).
T1 sequence (P18031 whole entry): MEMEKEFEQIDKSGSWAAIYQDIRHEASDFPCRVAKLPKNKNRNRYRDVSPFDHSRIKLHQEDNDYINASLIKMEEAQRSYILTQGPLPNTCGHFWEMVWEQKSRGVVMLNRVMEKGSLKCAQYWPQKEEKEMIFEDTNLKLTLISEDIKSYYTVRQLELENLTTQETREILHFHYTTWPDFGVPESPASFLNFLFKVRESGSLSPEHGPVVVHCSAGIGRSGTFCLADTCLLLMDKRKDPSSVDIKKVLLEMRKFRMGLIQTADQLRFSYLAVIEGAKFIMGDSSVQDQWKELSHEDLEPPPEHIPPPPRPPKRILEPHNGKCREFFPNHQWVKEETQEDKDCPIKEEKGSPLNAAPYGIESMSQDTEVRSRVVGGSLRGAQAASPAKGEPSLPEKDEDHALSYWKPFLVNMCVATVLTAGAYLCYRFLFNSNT
In words: Inhibition of PTP1B. In short, it runs like this: as §1

For experiment [3], the target named is T2, Tyrosine-protein phosphatase non-receptor type 7 (Homo sapiens, UniProt P35236).
T2 sequence (P35236 whole entry): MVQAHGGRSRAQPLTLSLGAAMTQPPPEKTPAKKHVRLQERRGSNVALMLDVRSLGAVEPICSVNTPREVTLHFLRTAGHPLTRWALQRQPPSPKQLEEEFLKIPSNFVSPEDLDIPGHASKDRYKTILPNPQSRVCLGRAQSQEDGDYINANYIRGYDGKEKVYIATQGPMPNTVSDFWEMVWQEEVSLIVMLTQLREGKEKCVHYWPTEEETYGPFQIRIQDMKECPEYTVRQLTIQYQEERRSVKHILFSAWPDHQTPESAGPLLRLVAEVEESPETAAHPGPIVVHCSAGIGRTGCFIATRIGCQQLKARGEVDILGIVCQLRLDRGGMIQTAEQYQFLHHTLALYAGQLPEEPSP
In words: Inhibition of HePTP. In a few lines:
as §1

Experiment [4] addresses T3, Receptor-type tyrosine-protein phosphatase C (Homo sapiens, UniProt P08575).
T3 sequence (P08575 whole entry): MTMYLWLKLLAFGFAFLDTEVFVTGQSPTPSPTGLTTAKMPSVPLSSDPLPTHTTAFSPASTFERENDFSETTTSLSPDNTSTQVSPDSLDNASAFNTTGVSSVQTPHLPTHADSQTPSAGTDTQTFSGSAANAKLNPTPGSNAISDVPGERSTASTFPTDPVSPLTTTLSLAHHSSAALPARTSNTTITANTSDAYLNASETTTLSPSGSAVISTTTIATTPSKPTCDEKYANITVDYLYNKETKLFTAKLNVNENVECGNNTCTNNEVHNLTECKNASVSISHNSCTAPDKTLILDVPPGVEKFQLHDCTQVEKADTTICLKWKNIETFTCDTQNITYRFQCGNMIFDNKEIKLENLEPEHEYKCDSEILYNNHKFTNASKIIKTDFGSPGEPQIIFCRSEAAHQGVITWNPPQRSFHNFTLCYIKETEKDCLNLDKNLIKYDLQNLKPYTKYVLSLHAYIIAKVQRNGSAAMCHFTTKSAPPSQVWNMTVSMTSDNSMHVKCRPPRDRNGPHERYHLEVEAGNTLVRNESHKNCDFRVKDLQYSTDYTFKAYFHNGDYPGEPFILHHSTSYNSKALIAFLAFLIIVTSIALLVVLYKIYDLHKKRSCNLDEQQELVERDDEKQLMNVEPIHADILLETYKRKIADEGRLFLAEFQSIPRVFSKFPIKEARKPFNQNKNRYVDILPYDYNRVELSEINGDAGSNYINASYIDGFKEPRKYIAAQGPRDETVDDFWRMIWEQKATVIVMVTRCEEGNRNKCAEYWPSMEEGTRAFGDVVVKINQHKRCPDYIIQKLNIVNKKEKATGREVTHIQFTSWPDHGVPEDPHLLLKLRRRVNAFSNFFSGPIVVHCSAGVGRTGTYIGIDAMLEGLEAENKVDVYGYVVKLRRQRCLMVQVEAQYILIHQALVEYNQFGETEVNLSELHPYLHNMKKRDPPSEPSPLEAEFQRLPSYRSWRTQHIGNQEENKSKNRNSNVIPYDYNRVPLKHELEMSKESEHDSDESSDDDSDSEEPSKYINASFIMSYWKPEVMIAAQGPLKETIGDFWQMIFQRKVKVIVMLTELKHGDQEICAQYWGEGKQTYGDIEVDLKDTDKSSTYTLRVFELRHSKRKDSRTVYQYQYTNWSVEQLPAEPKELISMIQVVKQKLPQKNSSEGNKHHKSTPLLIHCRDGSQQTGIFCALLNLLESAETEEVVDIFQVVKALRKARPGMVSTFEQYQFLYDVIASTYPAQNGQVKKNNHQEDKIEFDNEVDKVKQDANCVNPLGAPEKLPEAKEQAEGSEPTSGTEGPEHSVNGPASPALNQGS
In words: Inhibition of CD45. In short, it runs like this:
as §1

In general, IC50 refers to the midpoint of a concentration-inhibition curve. A high value points to weaker potency.

Receptor-type tyrosine-protein phosphatase F, sequence (P10586 whole entry): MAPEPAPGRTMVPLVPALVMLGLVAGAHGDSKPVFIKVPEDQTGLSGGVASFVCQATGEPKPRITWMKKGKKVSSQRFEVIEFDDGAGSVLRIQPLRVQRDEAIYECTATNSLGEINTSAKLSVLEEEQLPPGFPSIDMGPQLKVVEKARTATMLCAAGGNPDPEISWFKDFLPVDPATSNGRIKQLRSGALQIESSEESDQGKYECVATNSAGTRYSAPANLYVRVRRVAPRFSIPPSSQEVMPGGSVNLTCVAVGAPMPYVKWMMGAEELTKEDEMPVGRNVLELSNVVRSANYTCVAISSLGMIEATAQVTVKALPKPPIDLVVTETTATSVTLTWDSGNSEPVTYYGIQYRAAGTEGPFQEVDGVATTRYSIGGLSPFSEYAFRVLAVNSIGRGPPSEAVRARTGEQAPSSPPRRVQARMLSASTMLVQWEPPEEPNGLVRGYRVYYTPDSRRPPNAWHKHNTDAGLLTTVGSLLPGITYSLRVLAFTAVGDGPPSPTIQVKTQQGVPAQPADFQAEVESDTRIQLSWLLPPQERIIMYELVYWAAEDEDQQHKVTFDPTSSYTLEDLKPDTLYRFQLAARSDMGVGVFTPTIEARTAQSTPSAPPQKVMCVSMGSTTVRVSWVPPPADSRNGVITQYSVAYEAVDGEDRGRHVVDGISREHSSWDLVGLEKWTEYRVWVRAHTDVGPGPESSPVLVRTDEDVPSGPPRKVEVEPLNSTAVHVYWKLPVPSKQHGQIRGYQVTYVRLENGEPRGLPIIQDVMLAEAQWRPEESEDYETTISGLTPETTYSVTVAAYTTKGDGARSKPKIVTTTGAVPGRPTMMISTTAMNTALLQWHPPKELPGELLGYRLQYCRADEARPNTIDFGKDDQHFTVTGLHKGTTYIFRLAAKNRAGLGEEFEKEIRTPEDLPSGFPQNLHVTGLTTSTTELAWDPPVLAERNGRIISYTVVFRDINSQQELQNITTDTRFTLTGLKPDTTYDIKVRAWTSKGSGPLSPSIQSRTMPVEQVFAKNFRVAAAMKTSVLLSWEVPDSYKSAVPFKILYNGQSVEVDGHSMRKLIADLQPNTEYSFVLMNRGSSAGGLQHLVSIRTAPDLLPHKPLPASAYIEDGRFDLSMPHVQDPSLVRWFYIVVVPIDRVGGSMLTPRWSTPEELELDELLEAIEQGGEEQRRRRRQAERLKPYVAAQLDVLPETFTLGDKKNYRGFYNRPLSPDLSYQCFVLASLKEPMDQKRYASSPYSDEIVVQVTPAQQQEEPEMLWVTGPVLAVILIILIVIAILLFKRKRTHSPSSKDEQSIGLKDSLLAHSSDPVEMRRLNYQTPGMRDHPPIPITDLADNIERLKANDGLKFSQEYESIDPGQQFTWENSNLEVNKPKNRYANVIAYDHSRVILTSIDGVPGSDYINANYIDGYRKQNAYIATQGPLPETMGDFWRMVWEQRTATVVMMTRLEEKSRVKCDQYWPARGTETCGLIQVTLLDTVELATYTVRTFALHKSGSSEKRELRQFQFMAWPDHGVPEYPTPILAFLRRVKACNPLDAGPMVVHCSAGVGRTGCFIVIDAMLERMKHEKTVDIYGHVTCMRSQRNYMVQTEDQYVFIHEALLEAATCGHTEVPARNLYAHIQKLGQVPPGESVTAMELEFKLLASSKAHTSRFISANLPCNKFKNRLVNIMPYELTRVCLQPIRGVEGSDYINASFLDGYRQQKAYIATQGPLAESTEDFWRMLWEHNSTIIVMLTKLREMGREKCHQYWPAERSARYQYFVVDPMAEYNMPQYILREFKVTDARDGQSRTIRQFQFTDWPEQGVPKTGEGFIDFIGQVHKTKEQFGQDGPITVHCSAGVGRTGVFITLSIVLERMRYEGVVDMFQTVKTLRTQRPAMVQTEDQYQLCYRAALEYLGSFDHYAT

For `COC(=O)c1cc2c(-c3cn(CCCC(=O)Nc4ccc(Cl)c5ccccc45)nn3)c(-c3ccccc3)oc2cc1O`, the IC50 in experiment [1] was 44.4 µM; in experiment [2], 11.5 µM; in experiment [3] it was 32 µM; in experiment [4] it was 16.2 µM.

Consider `Cc1ccc(-c2oc3cc(O)c(C(=O)O)cc3c2-c2cn(CCCC(=O)Nc3cccc4ccccc34)nn2)cc1`, for which the IC50 in experiment [1] is 36.1 µM; in experiment [2], 0.214 µM; in experiment [3], 4.07 µM; in experiment [4], 0.681 µM.

On to `Cc1ccc(-c2oc3cc(O)c(C(=O)O)cc3c2-c2cn(CCCC(=O)Nc3ccc(Cl)c4ccccc34)nn2)cc1`, for which the IC50 in experiment [1] was 23.7 µM; in experiment [2] it was 0.205 µM; in experiment [3], 3.69 µM; in experiment [4], 1.05 µM.

With `COc1ccc2nc(NC(=O)CCCn3cc(-c4c(-c5cccc(C)c5)oc5cc(O)c(C(=O)O)cc45)nn3)sc2c1`, the IC50 in experiment [1] worked out at 39.9 µM; in experiment [2], 0.217 µM; in experiment [3], 6.36 µM; in experiment [4], 0.877 µM.

With `COc1ccc(-c2oc3cc(O)c(C(=O)O)cc3c2-c2cn(CCCC(=O)Nc3cccc4ccccc34)nn2)cc1`, the IC50 is 25.5 µM in experiment [1], 0.19 µM in experiment [2], 3.7 µM in experiment [3] and 0.41 µM in experiment [4].
